Data reported in ChEMBL document CHEMBL3414545, “Fused heterocycles bearing bridgehead nitrogen as potent HIV-1 NNRTIs. Part 4: design, synthesis and biological evaluation of novel imidazo[1,2-a]pyrazines” (Eur J Med Chem, 2015).
Counter-ions that a name gives are not always drawn. The source made the active and inactive calls. The rule behind the calls is not given here.

Legend:
[1] = molecular target: Human immunodeficiency virus type 1 reverse transcriptase (Human immunodeficiency virus 1, UniProt Q72547); assay: Inhibition of HIV1 reverse transcriptase assessed as reduction in biotin-labeled dUTP incorporation into DNA using poly(A) x oligo(dT)15 as template/primer after 1 hr by ELISA
Summary of the method: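 Wild-type HIV-1 RT was assayed with a plate-bound homopolymer poly[A]·oligo[dT]₁₅ template/primer and biotin-dUTP, following the Roche RT kit protocol. Incorporated biotin-dUTP, a measure of RT activity, was quantified by ELISA. Percentage inhibition was calculated by formula, and IC₅₀ is the concentration inhibiting biotin-dUTP incorporation by 50%.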

[2] = tested on: Human immunodeficiency virus 1; assay: Antiviral activity against HIV1 RES056 expressing reverse transcriptase K103N/Y181C double mutant infected in human MT4 cells assessed as reduction in virus-induced cytopathic effect after 5 days by MTT assay; format: functional, organism-based; conditions: Human immunodeficiency virus 1, RES056, MT4, 120 h
Summary of the method: (§1)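 MT-4 cells resuspended at 6 × 10⁵ cells/mL, then infected with 100–300 CCID₅₀ of HIV-1 IIIB or RES056 or left mock-infected. Compound, in serial five-fold dilutions in triplicate wells, was added at the start. Viability was read by MTT after 5 days. EC₅₀ is 50% protection from viral cytopathicity, CC₅₀ is 50% viability loss in mock-infected cells, and SI is CC₅₀/EC₅₀.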

[3] = tested on: Human immunodeficiency virus 1; assay: Antiviral activity against HIV1 3B infected in human MT4 cells assessed as reduction in virus-induced cytopathic effect after 5 days by MTT assay; format: functional, organism-based; conditions: Human immunodeficiency virus 1, 3B, MT4, 120 h
Summary of the method: (§2)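 Exponentially growing MT-4 cells were pelleted and resuspended at 6 × 10⁵ cells/mL, then infected with virus stock at 100–300 CCID₅₀. Compounds were added at infection as serial five-fold dilutions in triplicate wells, with untreated infected and mock-infected controls. Viability was read spectrophotometrically by MTT five days post-infection. EC₅₀ is the concentration giving 50% protection from viral cytopathic effect.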

[4] = Selectivity index, ratio of CC50 for mock-infected human MT4 cells to EC50 for HIV1 3B infected in human MT4 cells; format: toxicity, cell-based; conditions: mock-infected and infected with HIV1 3B, read-out: Selectivity Index; summary of the method: as §1
[5] = tested on: Human immunodeficiency virus 2; assay: Antiviral activity against HIV2 strain ROD infected in human MT4 cells assessed as reduction in virus-induced cytopathic effect at subtoxic concentration; format: functional, organism-based; conditions: ISOLATE ROD; summary of the method: as §2
[6] = Selectivity index, ratio of CC50 for mock-infected human MT4 cells to EC50 for HIV1 RES056 expressing reverse transcriptase K103N/Y181C double mutant; format: toxicity, cell-based; conditions: read-out: Selectivity Index; summary of the method: as §1

SMILES: O=[N+]([O-])c1ccc(Nc2cn3ccnc3c(Oc3c(F)cc(F)cc3F)n2)cc1
- IC50 [1]: 11 µM
- EC50 [2]: > 28 µM
- EC50 [3]: > 28 µM
- selectivity ratio [4]: < 1
- inhibition [5]: inactive
- selectivity ratio [6]: < 1

SMILES: Cc1cc(C#N)cc(C)c1Oc1nc(Nc2ccc(Cl)cc2)cn2ccnc12
- IC50 [1]: 5.5 µM
- EC50 [3]: > 13 µM
- selectivity ratio [4]: < 1
- inhibition [5]: inactive

SMILES: Cc1cc(C#N)cc(C)c1Oc1nc(Nc2ccc([N+](=O)[O-])cc2)cn2ccnc12
- IC50 [1]: 14 µM
- EC50 [2]: > 29 µM
- EC50 [3]: 2.3 µM
- selectivity ratio [4]: 13
- inhibition [5]: inactive
- selectivity ratio [6]: < 1

SMILES: Cc1cn([C@H]2C[C@H](N=[N+]=[N-])[C@@H](CO)O2)c(=O)[nH]c1=O [ZIDOVUDINE]
- EC50 [2]: 0.01 µM
- selectivity ratio [4]: > 13100
- selectivity ratio [6]: > 9150

SMILES: Cc1cc(C#N)cc(C)c1Oc1nc(Nc2ccc(C#N)cc2)cn2ccnc12
- IC50 [1]: 0.26 µM
- EC50 [2]: > 73 µM
- EC50 [3]: 0.32 µM
- selectivity ratio [4]: ≥ 224
- inhibition [5]: inactive
- selectivity ratio [6]: 1

SMILES: Cc1cc(Br)cc(C)c1Oc1nc(Nc2ccc([N+](=O)[O-])cc2)cn2ccnc12
- IC50 [1]: 4.1 µM
- EC50 [2]: > 28 µM
- EC50 [3]: 4 µM
- selectivity ratio [4]: 7
- inhibition [5]: inactive
- selectivity ratio [6]: < 1

SMILES: Cc1cccc(C)c1Oc1nc(Nc2ccc(CC#N)cc2)cn2ccnc12
- IC50 [1]: 5.7 µM
- EC50 [2]: > 156 µM
- EC50 [3]: > 156 µM
- selectivity ratio [4]: < 1
- inhibition [5]: inactive
- selectivity ratio [6]: < 1

SMILES: O=c1[nH]cnc2c1ncn2[C@H]1CC[C@@H](CO)O1 [DIDANOSINE]
- selectivity ratio [4]: > 9

SMILES: Nc1ccn([C@@H]2CS[C@H](CO)O2)c(=O)n1 [LAMIVUDINE]
- selectivity ratio [4]: > 39

SMILES: Cc1cc(Cl)cc(C)c1Oc1nc(Nc2ccc([N+](=O)[O-])cc2)cn2ccnc12
- IC50 [1]: 1.3 µM
- EC50 [2]: > 33 µM
- EC50 [3]: 4.6 µM
- selectivity ratio [4]: 7
- inhibition [5]: inactive
- selectivity ratio [6]: < 1

SMILES: Cc1cc(C)c(Oc2nc(Nc3ccc(C#N)cc3)cn3ccnc23)c(C)c1
- IC50 [1]: 0.4 µM
- EC50 [2]: > 33 µM
- EC50 [3]: 0.26 µM
- selectivity ratio [4]: 126
- inhibition [5]: inactive
- selectivity ratio [6]: < 1

SMILES: Cc1cccc(C)c1Oc1nc(Nc2ccc(Cl)cc2)cn2ccnc12
- IC50 [1]: 15 µM
- EC50 [2]: > 57 µM
- EC50 [3]: > 57 µM
- selectivity ratio [4]: < 1
- inhibition [5]: inactive
- selectivity ratio [6]: < 1

SMILES: CC(C)Nc1cccnc1N1CCN(C(=O)c2cc3cc(NS(C)(=O)=O)ccc3[nH]2)CC1 [DELAVIRDINE MESYLATE]
- EC50 [2]: > 36 µM
- selectivity ratio [4]: > 67
- selectivity ratio [6]: 1

SMILES: Cc1cc(Cl)cc(C)c1Oc1nc(Nc2ccc(C#N)cc2)cn2ccnc12
- IC50 [1]: 1.1 µM
- EC50 [2]: > 34 µM
- EC50 [3]: 0.87 µM
- selectivity ratio [4]: 39
- inhibition [5]: inactive
- selectivity ratio [6]: < 1

SMILES: Cc1cc(C)c(Oc2nc(Nc3ccc(Cl)cc3)cn3ccnc23)c(C)c1
- IC50 [1]: 5.9 µM
- EC50 [2]: > 12 µM
- EC50 [3]: > 12 µM
- selectivity ratio [4]: < 1
- inhibition [5]: inactive
- selectivity ratio [6]: < 1

SMILES: Cc1cc(C)c(Oc2nc(Nc3ccc(CC#N)cc3)cn3ccnc23)c(C)c1
- IC50 [1]: 0.36 µM
- EC50 [2]: > 117 µM
- EC50 [3]: 9.2 µM
- selectivity ratio [4]: 13
- inhibition [5]: inactive
- selectivity ratio [6]: < 1

SMILES: N#Cc1ccc(Nc2cn3ccnc3c(Oc3c(F)cc(F)cc3F)n2)cc1
- IC50 [1]: 0.47 µM
- EC50 [2]: > 38 µM
- EC50 [3]: 7.2 µM
- selectivity ratio [4]: 5
- inhibition [5]: inactive
- selectivity ratio [6]: < 1

SMILES: Cc1cc(Br)cc(C)c1Oc1nc(Nc2ccc(C#N)cc2)cn2ccnc12
- IC50 [1]: 0.41 µM
- EC50 [2]: > 28 µM
- EC50 [3]: 0.98 µM
- selectivity ratio [4]: 28
- inhibition [5]: inactive
- selectivity ratio [6]: < 1

SMILES: Cc1cc(C#N)cc(C)c1Oc1nc(Nc2ccc(C#N)cc2)nc2[nH]ccc12
- EC50 [3]: 0.0009 µM

SMILES: Cc1ccnc2c1NC(=O)c1cccnc1N2C1CC1 [NEVIRAPINE]
- EC50 [2]: ≥ 7.6 µM

SMILES: Cc1cc(C)c(Oc2nc(Nc3ccc([N+](=O)[O-])cc3)cn3ccnc23)c(C)c1
- IC50 [1]: 4.7 µM
- EC50 [2]: > 34 µM
- EC50 [3]: 1.3 µM
- selectivity ratio [4]: 25
- inhibition [5]: inactive
- selectivity ratio [6]: < 1

SMILES: Cc1cccc(C)c1Oc1nc(Nc2ccc(C#N)cc2)cn2ccnc12
- IC50 [1]: 0.82 µM
- EC50 [2]: > 32 µM
- EC50 [3]: 6.5 µM
- selectivity ratio [4]: 5
- inhibition [5]: inactive
- selectivity ratio [6]: < 1

SMILES: Cc1cccc(C)c1Oc1nc(Nc2ccc([N+](=O)[O-])cc2)cn2ccnc12
- IC50 [1]: 334 µM
- EC50 [3]: > 5.3 µM
- selectivity ratio [4]: < 1
- inhibition [5]: inactive

SMILES: Cc1cc(C#N)cc(C)c1Oc1nc(Nc2ccc(C#N)cc2)nc(N)c1Br [ETRAVIRINE]
- EC50 [2]: 0.02 µM
- EC50 [3]: 0.004 µM

SMILES: Cc1cc(C#N)cc(C)c1Oc1nc(Nc2ccc(CC#N)cc2)cn2ccnc12
- IC50 [1]: 0.17 µM
- EC50 [2]: > 282 µM
- EC50 [3]: 19 µM
- selectivity ratio [4]: 15
- inhibition [5]: inactive
- selectivity ratio [6]: < 1
